ChEMBL document CHEMBL1135536, “Structure-activity relationships in 4-aminoquinoline antiplasmodials. The role of the group at the 7-position” (J Med Chem, 2002)

Legend:
[1] = Association constant of hematin-aminoquinoline complex formation reported by spectrophotometric titration in aqueous dimethyl sulfoxide(DMSO) at pH 7.5; assay type: ADME; conditions: buffer
Procedure, shortened: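 Spectrophotometric titration of monomeric hematin with aminoquinoline, fitted to 1:1 complex formation. Run at 25 °C, pH 7.5, in 40% aqueous DMSO with 20 mM HEPES. Reported as log K, the average of three independent measurements ± 1 SEM.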

[2] = Acid dissociation constant of the tertiary ammonium group; assay type: ADME; conditions: read-out: pKa2
Procedure, shortened: (§1)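 Glass-electrode potentiometric titration under nitrogen at 25 °C in 0.15 M NaCl background electrolyte. Data were fitted to give two pKa values per aminoquinoline. Reported values are the average of three independent measurements, with error given as 1 SD.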

[3] = Acid dissociation constant of the quinolinium cation; assay type: ADME; conditions: read-out: pKa1; procedure, shortened: as §1
[4] = system: Plasmodium falciparum; experiment: In vitro antiplasmodial activity against chloroquine-sensitive Plasmodium falciparum D10; assay type: functional, organism-based
[5] = Normalised IC50 was measured; assay type: functional
Procedure, shortened: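 Normalized IC50 is the D10 P. falciparum IC50 multiplied by α. α is the compound's calculated vacuolar accumulation ratio divided by chloroquine's, both from measured pKa values, assuming vacuolar pH 5.5 and external pH 7.4.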

| SMILES | Log K [1] | pKa [2] | pKa [3] | IC50 [4] [nM] | IC50 [5] [nM] |
| --- | --- | --- | --- | --- | --- |
| CCN(CC)CCNc1ccnc2cc(N)ccc12 | 4.35 | 10 | 8.36 | > 5000 | > 4830 |
| CCN(CC)CCNc1ccnc2cc(C(F)(F)F)ccc12 | 4.67 | 7.65 | 7.5 | 99 | 48 |
| CCN(CC)CCNc1ccnc2cc(Br)ccc12 | 4.99 | 7.97 | 7.93 | 36 | 28 |
| CCN(CC)CCNc1ccnc2cc(F)ccc12 | 4.6 | 9.24 | 7.62 | 138 | 92 |
| CCN(CC)CCNc1ccnc2cc(OC)ccc12 | 4.83 | 9.5 | 8.09 | 448 | 399 |
| CCN(CC)CCNc1ccnc2cc(C)ccc12 | 4.86 | 9.51 | 8.12 | 82 | 74 |
| CCN(CC)CCNc1ccnc2cc(O)ccc12 | 4.48 | 8.95 | 6.82 | 3070 | 700 |
| CCN(CC)CCNc1ccnc2cc(Cl)ccc12 | 5.81 | 8.83 | 7.56 | 37 | 23 |
| CCN(CC)CCNc1ccnc2cc([N+](=O)[O-])ccc12 | 4.65 | 8.8 | 6.28 | 325 | 28 |
| CCN(CC)CCNc1ccnc2cc(I)ccc12 | 5.02 | 7.79 | 7.48 | 35 | 17 |
| CCN(CC)CCNc1ccnc2ccccc12 | 4.75 | 9.42 | 7.96 | 1060 | 892 |
